Data set [1] is described as follows: Renal clearance in healthy human at 62.5 mg, po administered as single dose coadministered with 100 mg of ritonavir by high-pressure liquid chromatography-tandem mass spectrometry/mass spectrometry method. Format: ADME, organism-based, Kidney. Conditions: in vivo, read-out: CL_renal (converted).
A short description of data set [2]: Cmax in healthy human at 87.5 mg, po administered as single dose coadministered with 100 mg of ritonavir by high-pressure liquid chromatography-tandem mass spectrometry/mass spectrometry method. Format: ADME, organism-based. Details: dose 87.5 mg, route oral. To be noted: in vivo. In outline:
(§1)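 Healthy male volunteers, fasted overnight, got one oral dose of BILR 355 in PEG solution with 200 ml water. Ritonavir 100 mg was given 10 h before and again with the dose. Plasma was sampled (EDTA) from predose to 144 h and assayed by validated LC-MS/MS. Cmax and Vz/F came from noncompartmental analysis. Vss/F = CL/F·(MRTp.o. − 1/Ka), with Ka from compartmental modelling.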

Data set [3] is described as follows: Cmax in healthy human at 5 mg, po administered as single dose by high-pressure liquid chromatography-tandem mass spectrometry/mass spectrometry method. The data set is classed as ADME, organism-based. Details: dose 5 mg, route oral. To be noted: in vivo. In outline:
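Single fasting oral dose of BILR 355 in PEG solution with 200 ml tap water, given to healthy males. Standard breakfast came 60-90 min after the dose. EDTA plasma was sampled predose to 144 h, stored below −18°C and assayed by LC-MS/MS after protein precipitation. Noncompartmental analysis gave Vz/F. Vss/F = CL/F·(MRTp.o. − 1/Ka), with Ka from compartmental modelling.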

Data set [4] has as its system Homo sapiens. Description: Toxicity in healthy human assessed as occurrence of increase in alanine aminotransferase level at 25 mg, po administered as single dose relative to control. The data set is classed as organism-based. To be noted: in vivo.
Data set [5] concerns Homo sapiens. Description: Toxicity in healthy human assessed as occurrence of abdominal pain at 1 mg, po administered as single dose relative to control. The data set is classed as organism-based, Abdomen. Conditions: in vivo.
Data set [6] can be described thus: AUC (0 to infinity) in healthy human at 50 mg, po administered as single dose coadministered with 100 mg of ritonavir. The data set is classed as ADME, organism-based. Details: dose 50 mg, time infinity, route oral. To be noted: plasma. In outline: (§2)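 Healthy male volunteers, fasted. Ritonavir 100 mg given 10 h before and again together with single oral BILR 355 in PEG solution. EDTA plasma sampled predose to 144 h. LC-MS/MS assay after protein precipitation. Noncompartmental analysis, AUC by linear up/log down trapezoidal rule; Vss = CL/F·(MRTp.o. − 1/Ka).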

Data set [7] relates to Homo sapiens. Description: Toxicity in healthy human assessed as occurrence of fatigue at 12.5 mg, po administered as single dose coadministered with 100 mg of ritonavir. Format: organism-based. Conditions: in vivo.
A short description of data set [8]: Apparent volume of distribution at steady state in healthy human at 12.5 mg, po administered as single dose coadministered with 100 mg of ritonavir. The data set is classed as ADME, organism-based. Conditions: in vivo, read-out: Vss/F. In a few lines: as §2
Data set [9] can be described thus: Cmax in healthy human at 5 mg, po administered as single dose coadministered with 100 mg of ritonavir by high-pressure liquid chromatography-tandem mass spectrometry/mass spectrometry method. The data set is classed as ADME, organism-based. Details: dose 5 mg, route oral. To be noted: in vivo. In outline: as §1
Data set [10] relates to Homo sapiens. Description: Toxicity in healthy human assessed as occurrence of herpes simplex at 12.5 mg, po administered as single dose relative to control. Format: organism-based. To be noted: in vivo.
In data set [11] the test system is Homo sapiens. Description: Toxicity in healthy human assessed as occurrence of frequent bowel movements at 1 mg, po administered as single dose relative to control. Format: organism-based. To be noted: in vivo.
The subject of data set [12] is Homo sapiens. Description: Toxicity in healthy human assessed as occurrence of herpes simplex at 75 mg, po administered as single dose relative to control. Format: organism-based. Conditions: in vivo.

Molecules are shown by their SMILES.

For the compound `CCN1c2ncc(CCOc3cc[n+]([O-])c4ccccc34)cc2C(=O)N(C)c2cccnc21` [BILR 355], in data set [1], the CL renal was 7.17 mL/min. The results for the Cmax in data set [2], in [3] and in data set [9] were 838 ng/mL, 4.36 ng/mL and 25.3 ng/mL, respectively. The Activity with Homo sapiens [4], in the data set with Homo sapiens [5], in the data set on Homo sapiens [7], in the data set on Homo sapiens [10], with Homo sapiens [11] and with Homo sapiens [12] was 0% in each case. In data set [6], the AUC(0-inf) (as a rule, total exposure, with the tail of the curve extrapolated) stood at 6800 ng·h/mL. Further, in data set [8], the Vd/F was 153 L.

These data come from ChEMBL document CHEMBL1629563, “Pharmacokinetic and safety evaluation of BILR 355, a second-generation nonnucleoside reverse transcriptase inhibitor, in healthy volunteers” (Antimicrob Agents Chemother, 2008).
